The source of these data is PubChem BioAssay.

For orientation: viability means a read-out of living cells in per cent, often relative to untreated cells. The term inhibition denotes the relative decrease from the control value, in per cent.

A short description of assay [1]: SK-BR-3 cell growth inhibitors, pilot screen, 24 h, human (AID 572;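 active = viability at or below 10% of carrier control in both of two separate runs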;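 also: compound exposure lasted between 18 and 24 h rather than exactly 24 h; 100% = carrier-treated control wells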). Particulars: SK-BR-3 viability, CellTiter-Glo luminescence, at 10 µM, stronger effect = lower value. Background: In ATP-based viability assays light output follows the ATP content of the culture.
Assay [2] is described as follows: HUVEC growth inhibition – cell-based, human, primary screen (AID 575;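 active = viability at or below 30% in both replicate assays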;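 also: 100% = median of untreated cell wells with 0.1% DMSO on each plate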). Conditions: HUVEC proliferation, CellTiter-Glo luminescence, 72 h; at 10 µM; stronger effect = lower value. In a few lines: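 System – primary HUVEC, no more than 12 passages · Medium – Low-serum (2% FBS) EBM, supplemented · Times – 72 h exposure, 37 °C, 5% CO2, 30 min RT equilibration · Measured by – luminescent ATP assay · Read-out – % viability relative to median vehicle-well signal on each plate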

Assay [3] in a line: growth inhibitors of H69AR lung tumor, primary screen, human, duplicate replicates (AID 580;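 active = viability at or under a set limit in both replicates, limit being median viability minus 3 SD, cut at about 48% in these data, passing the limit was not always enough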;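 also: 100% = mean luminescence of untreated wells and 0% = no signal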). Particulars: H69AR lung tumor cells viability, ATP luminescence, 72 h; at 10 µM; stronger effect = lower value.
Assay [4] in a line: reversal of MRP1-mediated doxorubicin resistance, pilot screen, H69AR cells, doxorubicin co-treatment (AID 601). Particulars: CellTiter-Glo, 72 h, at 10 µM; for differential viability (reversal): stronger effect = higher value.
Assay [5] can be described thus: 384-well plate pilot, post-Golgi transport modulator project, inhibition of yeast transport mutant growth (AID 636; in the data active = inhibition above about 31%). Particulars: absorbance 615 nm, about 18 h, stronger effect = higher value.
A short description of assay [6]: growth suppression of yeast trafficking mutant, preliminary HTS, modulators of trafficking downstream of Golgi apparatus project, 1536-format plate, OD 615 nm (AID 637; in the data active = inhibition above about 30%). Particulars: yeast transport mutant growth, absorbance 615 nm, 18 h; stronger effect = higher value.
[7] abbreviates: H69AR cells + 2 uM doxorubicin, measured here: viability with 2 uM doxorubicin, stronger effect = lower value.
Setting [8] is: H69AR cells, compound alone cytotoxicity.

Several values for one entry are separate records, joined by “and”; a condition that tells them apart may be missing. Equal values may be shown once. Activity calls are given as the source filed them.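 The calls were made as follows, unless noted: active = viability loss from added drug above about 55%, and viability with drug at most 40%, in both replicates (limit read from the data, passing the limit was not always enough); inconclusive = both conditions met in only one replicate; inactive = neither replicate meets both conditions.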

Turning to `Brc1c(NC2=NCCN2)ccc2nccnc12`, the viability is 105% (inactive) in assay [1]; 106% (inactive) in assay [2]; 95% (inactive) in assay [3]; 102% in assay [4] (setting [7]); 95% in assay [4] (setting [8]). In assay [4] (H69AR cells + 2 uM doxorubicin), the differential viability (reversal) is -7.09% (inactive). The results for the inhibition in assay [5] and in assay [6] were -0.39% (inactive) and 15.3% (inactive), respectively.

With `COc1ccc(CN(CC(=O)NCC2CCCO2)C(=O)CCC(=O)Nc2cc(C)on2)cc1` (stereo unspecified), the viability was 77% (inactive) in assay [1]; 95.1% (inactive) in assay [2]; 89.4% (inactive) in assay [3]; 93.4% in assay [4] (setting [7]); 89.4% in assay [4] (setting [8]). The differential viability (reversal) in assay [4] (H69AR cells + 2 uM doxorubicin) is -4.07% (inactive). The inhibition in assay [5] was 4.53% (inactive); in assay [6] it was 9.27% (inactive).

Turning to `CC(=O)Nc1nc2c(c3c1c(=O)oc1ccccc13)CC(C)CC2` (stereo unspecified), the viability is 123% (inactive) in assay [1]; 85.1% (inactive) in assay [2]; 92.1% (inactive) in assay [3]; 87.1% in assay [4] (setting [7]); 92.1% in assay [4] (setting [8]). For the same compound, the differential viability (reversal) in assay [4] (H69AR cells + 2 uM doxorubicin) is 4.96% (inactive). The values for the inhibition in assay [5] and in assay [6] were -1.04% (inactive) and -2.79% (inactive), respectively.

For `CS(=O)(=O)N(CC(=O)N1CCCCCC1)c1ccc(Br)cc1`, the viability in assay [1] is 86% (inactive); in assay [2] it was 96.5% (inactive); in assay [3], 97.9% (inactive); in assay [4] (setting [7]), 80.6%; in assay [4] (setting [8]), 97.9%. Moreover, the differential viability (reversal) in assay [4] (H69AR cells + 2 uM doxorubicin) is 17.2% (inactive). Besides, the figures for the inhibition in assay [5] and in assay [6] were -7.47% (inactive) and -10% (inactive), respectively.

On to `O=S1(=O)CCC(N=Cc2cc(Br)ccc2O)C1` (stereo unspecified), for which the viability in assay [1] is 94% (inactive); in assay [2] it was 68.9% (inactive); in assay [3], 78.1% (inactive); in assay [4] (setting [7]), 92.4%; in assay [4] (setting [8]), 78.1%. The differential viability (reversal) in assay [4] (H69AR cells + 2 uM doxorubicin) was -14.3% (inactive). Further, the inhibition in assay [5] was -5.62% (inactive); in assay [6], 2.26% (inactive).

In the case of `Cc1ccc(-c2ccc(=O)n(CC(=O)NCCCN3CCCCC3C)n2)cc1` (stereo unspecified), the viability was 97% (inactive) in assay [1]; 99% (inactive) in assay [2]; 91.9% (inactive) in assay [3]; 95.4% in assay [4] (setting [7]); 91.9% in assay [4] (setting [8]). For the same compound, the differential viability (reversal) in assay [4] (H69AR cells + 2 uM doxorubicin) is -3.54% (inactive). Further, the inhibition is -0.39% (inactive) in assay [5] and -6.56% (inactive) in assay [6].

Take `CN(C)C(=O)Oc1cccc([N+](C)(C)C)c1`: the viability in assay [1] was 62% (inactive) and 92% (inactive); in assay [2], 97.5% (inactive) and 92% (inactive); in assay [3] it was 94.7% (inactive) and 120% (inactive); in assay [4] (setting [7]), 96.6% and 103%; in assay [4] (setting [8]) it was 94.7% and 120%. In addition, in assay [4] (H69AR cells + 2 uM doxorubicin), the differential viability (reversal) was -1.94% (inactive) and 17.4% (inactive). For the same compound, the inhibition in assay [5] was -5.06% (inactive) and -2.21% (inactive); in assay [6] it was -4% (inactive) and -5.83% (inactive).

Take `COc1ccccc1N1CCN(C(=O)CN(Cc2ccc(Cl)cc2)S(C)(=O)=O)CC1`: the viability in assay [1] is 91% (inactive); in assay [2], 88.7% (inactive); in assay [3] it was 99.8% (inactive); in assay [4] (setting [7]), 95.7%; in assay [4] (setting [8]) it was 99.8%. Further, the differential viability (reversal) in assay [4] (H69AR cells + 2 uM doxorubicin) is 4.09% (inactive). Further, the inhibition in assay [5] is -5.45% (inactive); in assay [6], -0.49% (inactive).

Turning to `CCOC(=O)N1CCC(N(C(=O)Nc2cccc(OC)c2)C(C)CC)CC1` (stereo unspecified), the viability in assay [1] is 129% (inactive); in assay [2], 120% (inactive); in assay [3] it was 96.9% (inactive); in assay [4] (setting [7]), 95.5%; in assay [4] (setting [8]), 96.9%. The differential viability (reversal) in assay [4] (H69AR cells + 2 uM doxorubicin) is 1.43% (inactive). Besides, the inhibition in assay [5] was -2.21% (inactive); in assay [6] it was 3.11% (inactive).

In the case of `Cn1c(=O)c2c(nc(NCCCO)n2Cc2cccc(Br)c2)n(C)c1=O`, the viability was 91% (inactive) in assay [1]; 104% (inactive) in assay [2]; 85.7% (inactive) in assay [3]; 85.4% in assay [4] (setting [7]); 85.7% in assay [4] (setting [8]). In addition, the differential viability (reversal) in assay [4] (H69AR cells + 2 uM doxorubicin) is 0.26% (inactive). In addition, the inhibition is -5.73% (inactive) in assay [5] and 3.64% (inactive) in assay [6].

On to `CCc1nnc(SCC(=O)NC2CCCCC2)nc1CC`, for which the viability in assay [1] is 94% (inactive); in assay [2], 92.5% (inactive); in assay [3] it was 97.9% (inactive); in assay [4] (setting [7]), 84.8%; in assay [4] (setting [8]), 97.9%. The differential viability (reversal) in assay [4] (H69AR cells + 2 uM doxorubicin) is 13.1% (inactive). Moreover, the inhibition in assay [5] was -4.29% (inactive); in assay [6] it was -7.7% (inactive).

For the compound `c1cc2c(cc1Cn1cnnn1)OCO2`, the viability in assay [1] was 96% (inactive); in assay [2], 96.9% (inactive); in assay [3], 105% (inactive); in assay [4] (setting [7]), 92.7%; in assay [4] (setting [8]), 105%. In addition, in assay [4] (H69AR cells + 2 uM doxorubicin), the differential viability (reversal) is 12.3% (inactive). In addition, the results for the inhibition in assay [5] and in assay [6] were -1.95% (inactive) and 4.26% (inactive), respectively.
